The list is not random: actives were taken first. Their share in the collection is about 2.4%.
SIAE primary – human SIAE inhibitors, primary screen, biochemical, fluorescence polarization, FP-Rh probe, 1536-well HTS; 370,000 compounds, 0.69% hits; AID 1053197, 2014; Sialate O-acetylesterase (Homo sapiens), Q9HAT2; SIAE FP-Rh probe binding; inhibition, % at 9.66 µM;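 active = inhibition above a cutoff: mean of compounds within the control limits plus 3 SD of those, cut at about 17% in these data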
TCR-CD3 inh – inhibitors of human TCR-CD3 interaction, primary screen, biochemical, fluorescence, TAMRA-labeled TCR probe. T-cell receptor (TCR). inhibition, % at 9.4 µM. 360,000 compounds, 0.37% hits. AID 651800, 2012; in the data active = inhibition above about 19%;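 also: recombinant mutant TCR 2C K166C tagged with TAMRA read by polarization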
GSTO1 counter – inhibitors of recombinant GSTO1, primary screen, counter-screen for RBBP9 inhibitor project, biochemical, fluorescence polarization; Glutathione S-transferase omega-1 (Homo sapiens), P78417; activity-based probe fluorescence polarization; inhibition, % at 5.96 µM; 300,000 compounds, 1.1% hits; AID 1974, 2009;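 active = inhibition above the campaign mean inhibition plus 3 SD, cut at about 35% in these data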
Target sequence (P78417 whole entry, looked up): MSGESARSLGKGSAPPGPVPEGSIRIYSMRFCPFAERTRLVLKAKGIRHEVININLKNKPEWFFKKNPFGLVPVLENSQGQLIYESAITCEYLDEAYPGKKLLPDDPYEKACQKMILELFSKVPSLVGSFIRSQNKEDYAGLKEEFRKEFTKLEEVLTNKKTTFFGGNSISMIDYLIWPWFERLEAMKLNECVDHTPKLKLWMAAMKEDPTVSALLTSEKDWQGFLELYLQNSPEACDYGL
PAD4 inh – human PAD4 inhibitors, primary screen, biochemical, fluorescence polarization, 1536-well format | AID 485272, 2010 | 330,000 compounds, 0.41% hits | recombinant PAD4, RCA probe fluorescence polarization | inhibition, % at 6.36 µM | Protein-arginine deiminase type-4 (Homo sapiens), Q9UM07;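 active = percent inhibition above a cutoff equal to the mean of all tested compounds plus 3 SD, cut at about 15% in these data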
Apaf-1 inh – inhibitors of human Apaf-1 apoptosome, primary screen, biochemical, DEVD-Rh110 fluorescence, uHTS. Apoptotic protease-activating factor 1 (Homo sapiens), O14727. reconstituted apoptosome caspase-3 activity. inhibition, % at 20 µM. 330,000 compounds, 0.71% hits. AID 489030, 2010; active = inhibition of at least 40% at 20 µM
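Material: reconstituted apoptosome with Apaf-1, cytochrome c, caspase-9, procaspase-3, dATP; medium: pH 7.5 Hepes buffer with CHAPS, BSA, DTT; also added: cytochrome c and DEVD-Rh110 substrate; timing: 30 min plus 50 min, RT; signal: Rh110 fluorescence intensity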
TDP2 absorb – human TDP2 enzyme inhibitors, primary screen, biochemical, epi absorbance, recombinant enzyme | Tyrosyl-DNA phosphodiesterase 2 (Homo sapiens), O95551 | T5PNP hydrolysis, p-nitrophenol absorbance 415 nm | inhibition, % at 12.8 µM | 370,000 compounds, 0.34% hits;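 active = inhibition above the mean of all tested compounds plus 3 SD, set per campaign, cut at about 25% in these data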
Target sequence (O95551 whole entry, looked up): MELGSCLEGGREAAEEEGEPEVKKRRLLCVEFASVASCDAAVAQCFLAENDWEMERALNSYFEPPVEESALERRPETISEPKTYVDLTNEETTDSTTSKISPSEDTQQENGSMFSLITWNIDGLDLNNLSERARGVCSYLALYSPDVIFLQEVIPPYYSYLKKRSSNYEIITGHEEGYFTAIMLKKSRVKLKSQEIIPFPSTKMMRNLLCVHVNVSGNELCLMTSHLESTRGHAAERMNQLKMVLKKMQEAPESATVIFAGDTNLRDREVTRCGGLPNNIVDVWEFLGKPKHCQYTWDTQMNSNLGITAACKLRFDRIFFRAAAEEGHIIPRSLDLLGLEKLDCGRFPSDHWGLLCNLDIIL
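System: recombinant human TDP2 / Amount: 120 nM TDP2 per well / Also added: 5 mM T5PNP chromogenic substrate / Doses: 12.8 µM single point, 1% DMSO / Incubation: 2 h at 37 °C / Detection: p-Nitrophenol epi absorbance / Evaluation: % inhibition relative to enzyme-containing and enzyme-free wells / Repeats: singlicate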
Apaf-1 inh conf – Apaf-1 inhibitors, single-dose retest, confirmation, biochemical, fluorescence, DEVD-Rh110, 20 µM; shares compounds with Apaf-1 inh; reconstituted apoptosome, caspase-3 DEVD-Rh110 fluorescence; inhibition, % at 20 µM; 1,800 compounds, 25% hits; AID 504614, 2011;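 active = mean inhibition of at least 40% at 20 µM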
Rh110 quench – Rh110 fluorescence interference by putative Apaf-1 inhibitors, confirmation, artefact control for Apaf-1 inhibitor project, biochemical, 20 µM; quenched caspase reaction; activation (fluorescence interference), % at 20 µM; 1,800 tested, under 10 active; shares compounds with Apaf-1 inh; AID 504615, 2011;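 active = signal rise of 40% or more at 20 µM, treated as a fluorescence artifact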
Apaf1 inh interf – fluorescence interference of Apaf-1 inhibitor hits, dose response, artefact control for Apaf-1 inhibitor project | shares compounds with Apaf-1 inh | fluorescence interference counterscreen, Apaf-1 assay format | IC50, µM | 460 tested, under 10 active | AID 588538, 2011; call rule not given here
Large screens that a line does not name were inactive (follow-up assays come after a bar, where shown); ! = not confirmed by another sample.

COc1cccc(-c2nnc(SC(C(=O)c3c[nH]c4ccccc34)c3ccccc3)n2C)c1 (stereo not given)	Apaf-1 inh 43 | Apaf-1 inh conf inactive | Rh110 quench inactive
CC1CCC(C(C)C)C(OC(=O)COC(=O)c2ccc(=O)[nH]c2)C1 (stereo not given)	none
COc1ccc(N2CCN(C(=O)C3CCN(S(=O)(=O)N4CCOCC4)CC3)CC2)cc1	none (no result: GSTO1 counter, PAD4 inh, Apaf-1 inh)
COc1ccc(Nc2nc(-c3cccs3)cs2)c(OC)c1	none
COc1ccc(CCN(C(=S)Nc2ccccc2)C2CC(=O)N(c3ccccc3)C2=O)cc1 (stereo not given)	none
CC(/C=C/c1ccccc1)=N/NC(=O)c1cnccn1	none
CCCCn1c(NC(C)=O)c(C#N)c2nc3ccccc3nc21	Apaf-1 inh 84.5 | Apaf-1 inh conf inactive | Rh110 quench inactive
FC(F)(F)c1cc(CCN2CCNC[C@@H]2CC2CCCCC2)cc(C(F)(F)F)c1	Apaf-1 inh 79 (no result: GSTO1 counter) | Apaf-1 inh conf 41 | Rh110 quench inactive | Apaf1 inh interf inactive
CCN(c1ccccc1)S(=O)(=O)c1cccc(C(=O)NCCN2CCOCC2)c1	Apaf-1 inh 43.8 (no result: GSTO1 counter) | Apaf-1 inh conf inactive | Rh110 quench inactive
N#Cc1c(NCCCO)nc(NCc2ccccc2)c2c1CCN(Cc1ccccc1)C2	Apaf-1 inh 69.0 | Apaf-1 inh conf inactive | Rh110 quench inactive
CCOC(=O)C1=C(COCCN)NC(C)=C(C(=O)OC)C1c1ccccc1Cl (stereo not given)	Apaf-1 inh 49! | Apaf-1 inh conf inactive | Rh110 quench inactive
CCC(=O)N(Cc1ccco1)Cc1cc2cc3c(cc2[nH]c1=O)OCO3	none
CC(=O)Nc1ccc2c(c1)N(C(=O)CN(C)C)c1ccccc1CC2	Apaf-1 inh 42.6 | Apaf-1 inh conf inactive | Rh110 quench inactive
Cc1ccnc(N/N=C/c2ccco2)n1	none
Cc1ccc(-c2cc(C(=O)Nc3nccs3)c3ccccc3n2)o1	none
CC/C(=C(\c1ccc(O)cc1)c1ccc(OCCN(C)C)cc1)c1ccccc1	Apaf-1 inh 65.3 | Apaf-1 inh conf inactive | Rh110 quench inactive
NC1=NC[C@H](CC2CCCCC2)N1CCc1cc(C(F)(F)F)cc(C(F)(F)F)c1	Apaf-1 inh 74 | Apaf-1 inh conf 50 | Rh110 quench inactive | Apaf1 inh interf inactive
C1CCC(C(CC2CCCCN2)C2CCCCC2)CC1 (stereo not given)	Apaf-1 inh 61 | Apaf-1 inh conf inactive | Rh110 quench inactive
Cc1cc(C(C)(C)CC(C)(C)C)ccc1OCCOCC[N+](C)(C)Cc1ccccc1	Apaf-1 inh 86 | Apaf-1 inh conf 59 | Rh110 quench inactive | Apaf1 inh interf inactive
O=C(CCNC(=O)c1ccc(Cl)cc1)Nc1ncccc1O	none
O=C(OCC(=O)N1CCN(S(=O)(=O)c2ccccc2)CC1)c1ccc([N+](=O)[O-])o1	Apaf-1 inh 79.9 | Apaf-1 inh conf inactive | Rh110 quench inactive
CCCCCCCNC(=O)C1(CC2CC(c3cccc(Br)c3)=NO2)CCNCC1 (stereo not given)	Apaf-1 inh 46.2 | Apaf-1 inh conf inactive | Rh110 quench inactive
Cc1cc(NC(=O)CCCn2nc([N+](=O)[O-])c(Br)c2C)no1	Apaf-1 inh 40 | Apaf-1 inh conf inactive | Rh110 quench inactive
Cc1nc2ccccc2c(=O)n1/N=C/c1ccccc1O	none
Nc1nnc(SCC(=O)OCc2ccccc2)s1	none
CCCCCCCCCCCCCCCC[n+]1ccc(C(N)=O)cc1	Apaf-1 inh 72.6 | Apaf-1 inh conf 53.1 | Rh110 quench inactive | Apaf1 inh interf inactive
CCN(CC)CCCNC(=O)c1cn(C)c2ccc(S(=O)(=O)N(C)C)cc2c1=O	none
CC(=O)c1ccc(NC(=O)c2cccc(N3C(=O)c4ccccc4C3=O)c2)cc1	none (no result: SIAE primary, TCR-CD3 inh, TDP2 absorb)
Cc1cc(C)cc(NC2=C(N)C(=O)c3ccccc3C2=O)c1	Apaf-1 inh 74 (no result: SIAE primary, TCR-CD3 inh, TDP2 absorb) | Apaf-1 inh conf inactive | Rh110 quench inactive
COc1ccc(Cn2nc(-c3ccccc3)c(N3CCCCC3)cc2=O)cc1	Apaf-1 inh 46 | Apaf-1 inh conf inactive | Rh110 quench inactive
FC(F)(F)c1cc(CCN2CCNC[C@@H]2c2ccccc2)cc(C(F)(F)F)c1	Apaf-1 inh 61 (no result: GSTO1 counter) | Apaf-1 inh conf inactive | Rh110 quench inactive
COc1ccccc1/C=C/C(=O)OCC(=O)Nc1c(F)cccc1F	none
Cc1ccc(S(=O)(=O)n2nc(OC(=O)c3ccccc3C)cc2N)cc1	none
O=c1c2ccccc2sc2ccc(NCCCN3CCOCC3)cc12	none
CCCCCCC(=O)Nc1nc(C)c(-c2csc(Nc3cc(OC)ccc3OC)n2)s1	Apaf-1 inh 49 | Apaf-1 inh conf inactive | Rh110 quench inactive
COc1cc(C)c2c(c1C=O)Oc1c(c(C)c(O)c3c1C(O)OC3=O)OC2=O (stereo not given)	Apaf-1 inh 56 | Apaf-1 inh conf inactive | Rh110 quench inactive
Cc1cc(NC(=O)c2ccc3c(c2)OCO3)no1	none
COc1ccc(/C=N/NC(=O)CN2CCCc3ccccc32)c(OC)c1	none
Cc1c(Cl)cccc1N=C1SCCN1C(=O)CN1C(=O)NC2(CCCC2)C1=O	Apaf-1 inh 40.4 | Apaf-1 inh conf inactive | Rh110 quench inactive
COc1ccc(OCCSc2nc3ccccc3n2CC(=O)O)cc1	none
CCCCN(CC)S(=O)(=O)c1ccc(C(=O)N(CCCN(C)C)c2nc3cc(C)cc(C)c3s2)cc1	Apaf-1 inh 47.1 | Apaf-1 inh conf inactive | Rh110 quench inactive
